{"source": "ChEMBL document CHEMBL4118256", "about": "“Second Generation of Mannich Base-Type Derivatives with in Vivo Activity against Trypanosoma cruzi” (J Med Chem, 2018)", "key": {"Mus musculus [1]": {"system": "Mus musculus", "assay": "(§1) Nephrotoxicity in Balb/c mouse infected with Trypanosoma cruzi MHOM/Pe/2011/Arequipa DTU 5 trypamastigotes assessed as increase in urea level in serum at 100 mg/kg, po once daily for 5 consecutive days starting from day 10 post infection measured on day 127 post infection by biochemical analysis relative to control", "assay_type": "toxicity, organism-based", "settings": "in vivo"}, "Trypanosoma cruzi [2]": {"system": "Trypanosoma cruzi", "assay": "(§2) Antitrypanosomal activity against Trypanosoma cruzi MHOM/Pe/2011/Arequipa DTU 5 trypamastigotes infected in Balb/c mouse assessed as reduction in parasitaemia reactivation in adipose tissue at 100 mg/kg, po pretreated once daily for 5 consecutive days starting from day 75 post infection followed by cyclophosphamide-induced immunosuppression on day 100 post infection every 4 days for a maximum of 3 doses measured on day 127 post infection by PCR method", "assay_type": "functional", "set-up": "scale not given: the % may be the effect or the level left", "how_it_was_run": "(§3)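 Necropsy on day 127 pi after oral treatment and cyclophosphamide immunosuppression. Tissue DNA was amplified by PCR targeting the ~300 bp T. cruzi SOD gene, 200 nM each primer, 30 cycles with 55.5 °C annealing. Products run on 2 % agarose; positive organs counted out of six mice.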"}, "Mus musculus [3]": {"system": "Mus musculus", "assay": "(§4) Cardiotoxicity in Balb/c mouse infected with Trypanosoma cruzi MHOM/Pe/2011/Arequipa DTU 5 trypamastigotes assessed as decrease in ratio of creatine kinase in muscle to brain at 100 mg/kg, po once daily for 5 consecutive days starting from day 75 post infection measured on day 127 post infection by biochemical analysis relative to control", "assay_type": "toxicity, organism-based", "set-up": "scale not given: the % may be the effect or the level left", "settings": "in vivo"}, "Trypanosoma cruzi [4]": {"system": "Trypanosoma cruzi", "assay": "Antitrypanosomal activity against Trypanosoma cruzi MHOM/Pe/2011/Arequipa DTU 5 trypamastigotes infected in Balb/c mouse assessed as parasitaemia reactivation at 100 mg/kg, po pretreated once daily for 5 consecutive days starting from day 10 post infection followed by cyclophosphamide-induced immunosuppression on day 100 post infection every 4 days for a maximum of 3 doses measured up to 1 week post immunosuppression by Neubauer chamber method", "assay_type": "functional"}, "Mus musculus [5]": {"system": "Mus musculus", "assay": "as §1, with “Hepatotoxicity” for “Nephrotoxicity”, “ratio of serum AST to GOT” for “urea”, “level” for “level in serum”, “16” for “127”", "assay_type": "toxicity, organism-based", "settings": "in vivo"}, "Mus musculus [6]": {"system": "Mus musculus", "assay": "as §1, with “Hepatotoxicity” for “Nephrotoxicity”, “change” for “increase”, “alkaline phosphatase” for “urea”, “level” for “level in serum”, “[…],” for “100 mg/kg,”, “16” for “127”", "assay_type": "toxicity, organism-based", "settings": "in vivo", "how_it_was_run": "(§5)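 Serum clinical chemistry in Arequipa-infected female BALB/c mice. Oral 20 mg·kg-1 per day for 5 days, started day 10 or day 75 pi. Samples taken at day 16 pi or day 81 pi, and on necropsy day. Markers: CK-MB and LDH (U/L), AST, ALT and alkaline phosphatase (U/L), total bilirubin. Results scored relative to infected untreated controls; uninfected reference n = 15.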"}, "Mus musculus [7]": {"system": "Mus musculus", "assay": "as §1, with “Hepatotoxicity in” for “Nephrotoxicity in”, “in alkaline phosphatase” for “in urea”, “level” for “level in serum”, “day 75” for “day 10”, “day 81” for “day 127”", "assay_type": "toxicity, organism-based", "settings": "in vivo"}, "Mus musculus [8]": {"system": "Mus musculus", "assay": "Toxicity in Balb/c mouse assessed as reduction in body mass at 20 mg/kg, po once daily for 5 consecutive days starting from day 75 post infection relative to control", "assay_type": "organism-based", "set-up": "scale not given: the % may be the effect or the level left", "settings": "in vivo"}, "Trypanosoma cruzi [9]": {"system": "Trypanosoma cruzi", "assay": "Antitrypanosomal activity against Trypanosoma cruzi MHOM/Pe/2011/Arequipa DTU 5 trypamastigotes infected in Balb/c mouse assessed as reduction in parasitaemia level at 20 mg/kg, po once daily for 5 consecutive days starting from day 10 post infection measured on day 47 post infection by Neubauer chamber method", "assay_type": "functional, organism-based", "how_it_was_run": "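Six female BALB/c mice per group, infected i.p. with 5 x 10^5 Arequipa bloodstream trypomastigotes in PBS. Oral dosing once daily for 5 days from day 10 pi, 20 mg·kg-1 per day in aqueous 5 % DMSO/0.5 % HPMC, vehicle to controls. Blood trypomastigotes counted in a Neubauer chamber (parasites·mL-1); means ± SD.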"}, "Trypanosoma cruzi [10]": {"system": "Trypanosoma cruzi", "assay": "Antitrypanosomal activity against Trypanosoma cruzi MHOM/Pe/2011/Arequipa DTU 5 trypamastigotes infected in Balb/c mouse assessed as reduction in parasitaemia reactivation at 20 mg/kg, po pretreated once daily for 5 consecutive days starting from day 75 post infection followed by cyclophosphamide-induced immunosuppression on day 100 post infection every 4 days for a maximum of 3 doses measured up to 1 week post immunosuppression by Neubauer chamber method", "assay_type": "functional", "set-up": "scale not given: the % may be the effect or the level left", "how_it_was_run": "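Female BALB/c mice (8-10 weeks, 20-25 g), groups of six, infected i.p. with 5 x 10^5 bloodstream trypomastigotes in 0.2 mL PBS; oral dosing 20 mg·kg-1 per day for 5 days in 5% DMSO/0.5% HPMC vehicle. After day 100 pi, cyclophosphamide 200 mg·kg-1 i.p. every 4 days, up to three doses. Within 1 week after the last dose, fresh-blood bloodstream trypomastigotes counted in a Neubauer chamber. Reactivation expressed relative to untreated infected controls.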"}, "Trypanosoma cruzi [11]": {"system": "Trypanosoma cruzi", "assay": "as §2, with “in brain” for “in adipose”, “at 20” for “at 100”, “day 10” for “day 75”", "assay_type": "functional", "set-up": "scale not given: the % may be the effect or the level left", "how_it_was_run": "as §3"}, "Trypanosoma cruzi [12]": {"system": "Trypanosoma cruzi", "assay": "as §2, with “in stomach” for “in adipose”, “at 20” for “at 100”, “day 10” for “day 75”", "assay_type": "functional", "set-up": "scale not given: the % may be the effect or the level left"}, "Trypanosoma cruzi [13]": {"system": "Trypanosoma cruzi", "assay": "Antitrypanosomal activity against Trypanosoma cruzi MHOM/Pe/2011/Arequipa DTU 5 trypamastigotes infected in Balb/c mouse assessed as reduction in Ig-G level in serum at 20 mg/kg, po once daily for 5 consecutive days starting from day 10 post infection measured on day 16 post infection by ELISA", "assay_type": "functional, organism-based", "how_it_was_run": "(§6)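 Female BALB/c mice (8-10 weeks, 20-25 g), six per group, infected i.p. with 5 x 10^5 Arequipa bloodstream trypomastigotes. Compound was given orally once daily for 5 days from day 10 or day 75 pi, at 20 mg·kg-1 per day in 5 % DMSO/0.5 % HPMC. Anti-T. cruzi IgG in serum was measured by ELISA with Fe-SOD antigen, read as OD 490 nm.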"}, "Trypanosoma cruzi [14]": {"system": "Trypanosoma cruzi", "assay": "as §2, with “in Ig-G level” for “in parasitaemia reactivation”, “in serum” for “in adipose tissue”, “at 20” for “at 100”, “day 10” for “day 75”, “by ELISA” for “by PCR method”", "assay_type": "functional, organism-based", "how_it_was_run": "as §6"}, "Mus musculus [15]": {"system": "Mus musculus", "assay": "as §1, with “decrease” for “increase”, “20” for “100”, “16” for “127”", "assay_type": "toxicity, organism-based", "set-up": "scale not given: the % may be the effect or the level left", "settings": "in vivo"}, "Mus musculus [16]": {"system": "Mus musculus", "assay": "as §1, with “decrease” for “increase”, “20” for “100”, “75” for “10”, “81” for “127”", "assay_type": "toxicity, organism-based", "set-up": "scale not given: the % may be the effect or the level left", "settings": "in vivo"}, "Mus musculus [17]": {"system": "Mus musculus", "assay": "as §1, with “decrease” for “increase”, “20” for “100”, “75” for “10”", "assay_type": "toxicity, organism-based", "set-up": "scale not given: the % may be the effect or the level left", "settings": "in vivo"}, "Mus musculus [18]": {"system": "Mus musculus", "assay": "as §1, with “decrease” for “increase”, “uric acid” for “urea”, “20” for “100”, “75” for “10”", "assay_type": "toxicity, organism-based", "set-up": "scale not given: the % may be the effect or the level left", "settings": "in vivo"}, "Mus musculus [19]": {"system": "Mus musculus", "assay": "as §4, with “change” for “decrease”, “20” for “100”, “10” for “75”", "assay_type": "toxicity, organism-based", "settings": "in vivo", "how_it_was_run": "as §5"}, "Mus musculus [20]": {"system": "Mus musculus", "assay": "as §1, with “Cardiotoxicity” for “Nephrotoxicity”, “change” for “increase in urea level”, “serum LDH level” for “serum”, “20” for “100”", "assay_type": "toxicity, organism-based", "settings": "in vivo", "how_it_was_run": "as §5"}, "Mus musculus [21]": {"system": "Mus musculus", "assay": "as §1, with “Cardiotoxicity” for “Nephrotoxicity”, “decrease” for “increase in urea level”, “serum LDH level” for “serum”, “20” for “100”, “75” for “10”, “81” for “127”", "assay_type": "toxicity, organism-based", "set-up": "scale not given: the % may be the effect or the level left", "settings": "in vivo", "how_it_was_run": "as §5"}, "Mus musculus [22]": {"system": "Mus musculus", "assay": "as §1, with “Hepatotoxicity” for “Nephrotoxicity”, “ratio of serum AST to GOT” for “urea”, “level” for “level in serum”, “20” for “100”, “75” for “10”, “81” for “127”", "assay_type": "toxicity, organism-based", "settings": "in vivo"}, "Mus musculus [23]": {"system": "Mus musculus", "assay": "as §1, with “Hepatotoxicity” for “Nephrotoxicity”, “alkaline phosphatase” for “urea”, “level” for “level in serum”, “20” for “100”, “16” for “127”", "assay_type": "toxicity, organism-based", "settings": "in vivo"}}, "note": "Activity calls are given as the source filed them. The rule behind the calls is not given here."}
{"smiles": "COc1ccc(C(=O)CCN2CCN(c3ccc(F)cc3)CC2)cc1", "values": [{"measurement": "Activity", "setting": "Mus musculus [1]", "result": "<= 10%"}]}
{"smiles": "COc1ccc(C(=O)CCN2CCN(c3ccc(Cl)cc3)CC2)cc1", "values": [{"measurement": "Activity", "setting": "Trypanosoma cruzi [2]", "result": 78, "unit": "%"}, {"measurement": "Activity", "setting": "Mus musculus [3]", "result": "<= 10%"}, {"measurement": "Activity", "setting": "Trypanosoma cruzi [4]", "result": 12, "unit": "%"}]}
{"smiles": "COc1ccc(C(=O)CCN2CCN(c3ccc([N+](=O)[O-])cc3)CC2)cc1", "values": [{"measurement": "Activity", "setting": "Mus musculus [5]", "result": "> 40", "unit": "%"}, {"measurement": "Activity", "setting": "Mus musculus [6]", "result": "< 10", "unit": "%"}, {"measurement": "Activity", "setting": "Mus musculus [7]", "result": "<= 10%"}]}
{"smiles": "O=C(Cn1ccnc1[N+](=O)[O-])NCc1ccccc1", "note": "[BENZNIDAZOLE]", "values": [{"measurement": "Activity", "setting": "Mus musculus [8]", "result": "> 10", "unit": "%"}, {"measurement": "Activity", "setting": "Trypanosoma cruzi [9]", "result": "inactive"}, {"measurement": "Activity", "setting": "Trypanosoma cruzi [10]", "result": 51, "unit": "%"}, {"measurement": "Activity", "setting": "Trypanosoma cruzi [11]", "result": 33, "unit": "%"}, {"measurement": "Activity", "setting": "Trypanosoma cruzi [12]", "result": 33, "unit": "%"}, {"measurement": "Activity", "setting": "Trypanosoma cruzi [13]", "result": "Active"}, {"measurement": "Activity", "setting": "Trypanosoma cruzi [14]", "result": "Active"}, {"measurement": "Activity", "setting": "Mus musculus [15]", "result": "<= 30%"}, {"measurement": "Activity", "setting": "Mus musculus [16]", "result": "<= 30%"}, {"measurement": "Activity", "setting": "Mus musculus [17]", "result": "<= 30%"}, {"measurement": "Activity", "setting": "Mus musculus [18]", "result": "<= 20%"}, {"measurement": "Activity", "setting": "Mus musculus [19]", "result": "< 10", "unit": "%"}, {"measurement": "Activity", "setting": "Mus musculus [20]", "result": "< 10", "unit": "%"}, {"measurement": "Activity", "setting": "Mus musculus [21]", "result": "<= 30%"}, {"measurement": "Activity", "setting": "Mus musculus [22]", "result": "<= 20%"}, {"measurement": "Activity", "setting": "Mus musculus [23]", "result": "<= 20%"}]}
